Where a chain is given by its changes, count along the chain named.
How the values were obtained:
Details in all cases: stereoisomer not certain
O10A2 H43R H207R K258T = tested on: T1, O10A2 H43R H207R K258T
T1 sequence (whole entry): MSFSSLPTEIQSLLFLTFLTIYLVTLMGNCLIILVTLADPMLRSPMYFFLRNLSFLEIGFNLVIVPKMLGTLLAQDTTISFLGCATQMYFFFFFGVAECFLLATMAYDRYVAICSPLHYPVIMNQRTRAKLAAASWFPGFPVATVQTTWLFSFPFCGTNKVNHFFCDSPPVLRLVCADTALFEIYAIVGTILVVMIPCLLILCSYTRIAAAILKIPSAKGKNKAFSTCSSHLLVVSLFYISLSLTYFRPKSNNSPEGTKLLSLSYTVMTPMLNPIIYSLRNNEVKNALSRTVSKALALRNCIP
In short: (§1)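 Whether a receptor–molecule pair is responsive (active) rests on the original authors' judgment that its measured signal was statistically different from baseline. Pairs without that judgment are non-responsive (inactive). Sources used varied assay methods, commonly transient luciferase assays in mammalian cell lines.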

O10A3 C8G = tested on: T2, O10A3 C8G
T2 sequence (whole entry): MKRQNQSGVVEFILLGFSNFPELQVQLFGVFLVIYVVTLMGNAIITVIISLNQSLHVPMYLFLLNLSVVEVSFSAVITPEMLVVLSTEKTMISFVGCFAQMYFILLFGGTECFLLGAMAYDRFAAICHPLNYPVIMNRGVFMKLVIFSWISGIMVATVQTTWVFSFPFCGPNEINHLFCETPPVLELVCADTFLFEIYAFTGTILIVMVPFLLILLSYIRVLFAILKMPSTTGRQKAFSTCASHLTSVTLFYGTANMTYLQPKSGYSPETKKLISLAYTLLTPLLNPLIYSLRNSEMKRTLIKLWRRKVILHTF
In short: as §1

O10A6 = tested on: T3, O10A6
T3 sequence (whole entry): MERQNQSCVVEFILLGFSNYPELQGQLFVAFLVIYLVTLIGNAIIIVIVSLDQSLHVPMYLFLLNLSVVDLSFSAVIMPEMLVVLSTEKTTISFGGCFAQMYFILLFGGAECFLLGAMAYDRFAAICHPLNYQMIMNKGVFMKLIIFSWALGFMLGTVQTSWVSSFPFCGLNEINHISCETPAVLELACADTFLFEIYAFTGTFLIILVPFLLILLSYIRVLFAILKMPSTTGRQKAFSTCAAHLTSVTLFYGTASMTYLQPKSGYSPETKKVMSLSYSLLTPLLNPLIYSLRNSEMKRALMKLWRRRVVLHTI
In short: as §1

O10AD G65C = tested on: T4, O10AD G65C
T4 sequence (whole entry): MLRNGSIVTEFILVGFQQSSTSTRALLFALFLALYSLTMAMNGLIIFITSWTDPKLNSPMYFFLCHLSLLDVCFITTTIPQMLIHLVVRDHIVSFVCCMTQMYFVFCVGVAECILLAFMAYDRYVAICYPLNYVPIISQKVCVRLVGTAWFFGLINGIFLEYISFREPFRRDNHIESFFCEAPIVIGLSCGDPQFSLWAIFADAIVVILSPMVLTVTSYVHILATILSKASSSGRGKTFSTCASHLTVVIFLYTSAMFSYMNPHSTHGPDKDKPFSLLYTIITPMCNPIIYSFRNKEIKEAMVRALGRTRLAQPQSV
In short: as §1

O10D3 V134A R197K = tested on: T5, O10D3 V134A R197K
T5 sequence (whole entry): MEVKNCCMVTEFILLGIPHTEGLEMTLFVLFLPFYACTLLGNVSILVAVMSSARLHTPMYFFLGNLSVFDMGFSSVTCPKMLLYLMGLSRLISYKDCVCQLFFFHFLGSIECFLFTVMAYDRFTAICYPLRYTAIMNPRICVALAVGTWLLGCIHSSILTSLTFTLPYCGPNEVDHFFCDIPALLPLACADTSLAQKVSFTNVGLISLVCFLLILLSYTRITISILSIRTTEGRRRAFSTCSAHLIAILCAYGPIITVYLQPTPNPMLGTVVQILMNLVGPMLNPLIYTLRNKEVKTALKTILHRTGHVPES
In short: as §1

O10G4 L24P V195E = tested on: T6, O10G4 L24P V195E
T6 sequence (whole entry): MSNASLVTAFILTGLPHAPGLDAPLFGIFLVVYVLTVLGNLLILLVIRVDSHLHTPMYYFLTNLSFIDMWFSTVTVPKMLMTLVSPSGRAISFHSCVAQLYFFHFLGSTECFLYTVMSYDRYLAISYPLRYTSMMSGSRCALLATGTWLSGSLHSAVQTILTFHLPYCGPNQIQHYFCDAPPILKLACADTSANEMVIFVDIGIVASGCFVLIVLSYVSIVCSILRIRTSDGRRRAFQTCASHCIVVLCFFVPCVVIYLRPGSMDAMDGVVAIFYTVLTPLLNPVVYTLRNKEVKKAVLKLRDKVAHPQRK
In short: as §1

O10G7 A18V P19Q G20A = tested on: T7, O10G7 A18V P19Q G20A
T7 sequence (whole entry): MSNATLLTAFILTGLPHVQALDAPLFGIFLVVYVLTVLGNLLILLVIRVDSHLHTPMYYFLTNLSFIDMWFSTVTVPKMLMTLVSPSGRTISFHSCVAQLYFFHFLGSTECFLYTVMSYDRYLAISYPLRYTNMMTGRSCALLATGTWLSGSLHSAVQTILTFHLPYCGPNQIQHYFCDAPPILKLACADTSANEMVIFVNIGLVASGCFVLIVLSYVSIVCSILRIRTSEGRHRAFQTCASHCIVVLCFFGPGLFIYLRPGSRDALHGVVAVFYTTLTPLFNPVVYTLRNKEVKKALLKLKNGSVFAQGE
In short: as §1

O10G7 I28V = tested on: T8, O10G7 I28V
T8 sequence (whole entry): T7 sequence (whole entry) with V18A, Q19P, A20G, I28V
In short: as §1

O10H2 = tested on: T9, O10H2
T9 sequence (whole entry): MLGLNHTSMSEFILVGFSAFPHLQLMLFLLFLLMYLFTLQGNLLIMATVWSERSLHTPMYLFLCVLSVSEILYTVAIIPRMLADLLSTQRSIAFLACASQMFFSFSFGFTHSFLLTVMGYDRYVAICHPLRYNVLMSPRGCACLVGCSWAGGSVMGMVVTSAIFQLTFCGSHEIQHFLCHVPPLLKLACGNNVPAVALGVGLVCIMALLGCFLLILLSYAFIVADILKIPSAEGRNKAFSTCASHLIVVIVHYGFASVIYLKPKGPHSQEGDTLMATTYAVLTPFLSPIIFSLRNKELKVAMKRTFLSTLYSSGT
In short: as §1

O10H3 R54H = tested on: T10, O10H3 R54H
T10 sequence (whole entry): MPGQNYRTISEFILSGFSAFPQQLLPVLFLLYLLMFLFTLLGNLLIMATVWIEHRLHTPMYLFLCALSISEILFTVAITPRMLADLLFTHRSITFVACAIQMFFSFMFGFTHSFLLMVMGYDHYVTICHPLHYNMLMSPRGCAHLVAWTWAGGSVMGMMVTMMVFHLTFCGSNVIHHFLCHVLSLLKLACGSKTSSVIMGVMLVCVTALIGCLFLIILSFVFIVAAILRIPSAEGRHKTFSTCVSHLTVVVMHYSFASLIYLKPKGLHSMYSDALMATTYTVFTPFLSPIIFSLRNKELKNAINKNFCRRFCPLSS
In short: as §1

O10H4 I50V = tested on: T11, O10H4 I50V
T11 sequence (whole entry): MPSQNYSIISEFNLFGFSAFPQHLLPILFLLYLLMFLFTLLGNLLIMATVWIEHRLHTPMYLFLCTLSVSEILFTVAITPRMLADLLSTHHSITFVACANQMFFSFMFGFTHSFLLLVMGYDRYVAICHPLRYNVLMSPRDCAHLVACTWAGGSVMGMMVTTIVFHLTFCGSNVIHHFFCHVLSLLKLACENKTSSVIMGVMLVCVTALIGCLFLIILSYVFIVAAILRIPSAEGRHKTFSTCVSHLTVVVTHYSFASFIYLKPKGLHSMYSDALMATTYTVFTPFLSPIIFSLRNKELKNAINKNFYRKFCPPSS
In short: as §1

O10H5 S268Y = tested on: T12, O10H5 S268Y
T12 sequence (whole entry): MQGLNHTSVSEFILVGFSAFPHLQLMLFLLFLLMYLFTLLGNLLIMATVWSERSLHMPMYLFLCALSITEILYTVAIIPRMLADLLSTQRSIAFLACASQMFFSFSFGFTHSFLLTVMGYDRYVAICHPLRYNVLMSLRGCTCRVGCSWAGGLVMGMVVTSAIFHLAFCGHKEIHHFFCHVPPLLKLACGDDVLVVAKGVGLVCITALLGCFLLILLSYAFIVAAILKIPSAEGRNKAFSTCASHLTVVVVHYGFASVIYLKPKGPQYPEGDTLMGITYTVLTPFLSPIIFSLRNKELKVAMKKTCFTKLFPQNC
In short: as §1

O10J1 M62I I103M = tested on: T13, O10J1 M62I I103M
T13 sequence (whole entry): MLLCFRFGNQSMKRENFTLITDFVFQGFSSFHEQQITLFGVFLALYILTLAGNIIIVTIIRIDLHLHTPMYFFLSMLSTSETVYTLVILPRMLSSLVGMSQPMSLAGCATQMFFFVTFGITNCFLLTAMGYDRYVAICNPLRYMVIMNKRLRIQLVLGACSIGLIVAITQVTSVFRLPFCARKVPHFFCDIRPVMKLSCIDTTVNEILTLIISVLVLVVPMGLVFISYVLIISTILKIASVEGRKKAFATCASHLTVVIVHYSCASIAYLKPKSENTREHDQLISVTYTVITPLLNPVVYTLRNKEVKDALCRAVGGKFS
In short: as §1

O10J1 M62I = tested on: T14, O10J1 M62I
T14 sequence (whole entry): T13 sequence (whole entry) with M103I
In short: as §1

O10J3 Q235R E319G = tested on: T15, O10J3 Q235R E319G
T15 sequence (whole entry): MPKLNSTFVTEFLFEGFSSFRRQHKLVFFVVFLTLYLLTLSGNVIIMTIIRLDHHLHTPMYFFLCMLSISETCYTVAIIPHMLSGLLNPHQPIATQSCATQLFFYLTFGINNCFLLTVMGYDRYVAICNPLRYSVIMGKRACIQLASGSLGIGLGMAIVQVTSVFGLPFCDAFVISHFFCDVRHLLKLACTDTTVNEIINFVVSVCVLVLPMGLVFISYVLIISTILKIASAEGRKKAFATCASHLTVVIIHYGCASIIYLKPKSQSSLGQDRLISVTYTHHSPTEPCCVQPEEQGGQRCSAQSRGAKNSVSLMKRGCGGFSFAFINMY
In short: as §1

O10P1 R195K = tested on: T16, O10P1 R195K
T16 sequence (whole entry): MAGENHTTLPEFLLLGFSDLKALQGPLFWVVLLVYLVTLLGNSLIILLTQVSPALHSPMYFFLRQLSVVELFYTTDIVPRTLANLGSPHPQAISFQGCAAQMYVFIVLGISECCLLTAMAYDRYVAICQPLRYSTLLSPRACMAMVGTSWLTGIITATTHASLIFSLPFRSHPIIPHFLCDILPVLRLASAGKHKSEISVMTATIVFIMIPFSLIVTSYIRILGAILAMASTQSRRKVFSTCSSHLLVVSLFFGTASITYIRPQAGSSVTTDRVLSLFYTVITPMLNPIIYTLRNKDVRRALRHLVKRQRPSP
In short: as §1

O10Q1 E12D = tested on: T17, O10Q1 E12D
T17 sequence (whole entry): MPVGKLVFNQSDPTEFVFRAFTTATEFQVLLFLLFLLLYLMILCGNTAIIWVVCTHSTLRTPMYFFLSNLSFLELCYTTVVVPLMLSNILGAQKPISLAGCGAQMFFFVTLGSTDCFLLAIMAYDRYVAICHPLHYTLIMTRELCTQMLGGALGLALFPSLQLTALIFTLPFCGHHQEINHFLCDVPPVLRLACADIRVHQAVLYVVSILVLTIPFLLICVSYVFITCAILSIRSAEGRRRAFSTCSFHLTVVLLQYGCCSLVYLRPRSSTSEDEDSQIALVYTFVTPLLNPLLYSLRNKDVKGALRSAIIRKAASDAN
In short: as §1

O10Q1 Q10R E12D = tested on: T18, O10Q1 Q10R E12D
T18 sequence (whole entry): T17 sequence (whole entry) with Q10R
In short: as §1

Measured: odorant receptor agonist call;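 further: active if original authors judged signal statistically different from baseline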

CCCCCCC=CCCC=O
active: O10A6
inactive: all other assays above

CCC1OC(=O)C(O)=C1C (centres undefined)
inactive: all assays above

CCCCC=CCCC=O
active: O10A6

CCCCC=CCCCCC=O
active: O10A6

Cc1cnc(C)c(C)n1
inactive: all assays above

CC1=NC(C)C(C)S1 (centres undefined)
inactive: all assays above

Source: the M2OR odorant receptor database
